Screening results deposited in PubChem by several laboratories.
Shown are actives, neighbours in structure and some others; about 2.7% of the full set was active somewhere.
HIV Rev-RRE inh = HIV Rev-RRE protein-RNA interaction inhibition; P05866; Rev peptide-RRE RNA binding, FRET; inhibition, % at 8 µM; hit rate 0.79% among 97,000; AID 704;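 active means inhibition above the screen-wide mean plus 3 SD, cut at about 35% in these data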;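 further: 0% = median DMSO wells and 100% = median Neomycin B control wells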
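Material: labelled RRE RNA duplex and labelled Rev peptide / Buffer or medium: HEPES pH 7.5 salt buffer with EDTA / Compound dosing: single point, 8 µM final nominal compound concentration / Benchmarks: DMSO low control, neomycin B high control / Timing: 5 min preincubation and 15 min binding, 25 °C / Technique: FRET fluorescence readout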
DAT uptake mod = changed human dopamine transporter uptake under cocaine IC80; Q01959; LLC-PK1 hDAT cells, [14C]-dopamine uptake with cocaine IC80; actives deviate in either direction; B-score at 10 µM; hit rate 1.3% among 110,000; AID 449768;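 active means Z score or B-score, a plate-position-corrected score, falls beyond the plate's 99.7% confidence bounds, in either direction; inactive means both scores lie inside the 99.7% bounds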;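 further: scored against the spread of the other compound wells on the same plate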
LYP act = LYP (human) phosphatase activation. Q9Y2R2. recombinant LYP, DiFMUP fluorescence; 0 = plate median, 100 = signal doubled. activation, % at 2 µM. hit rate 0.11% among 96,000. AID 697;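 active means activation at 2 µM above a set limit, the mean plus 5 SD, cut at about 37% in these data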
PLK1 kinase inh = inhibitors of human PLK1 kinase; hit rate 0.53% among 97,000; recombinant PLK1 kinase, TR-FRET peptide phosphorylation; P53350; inhibition, % at 10 µM;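 active means inhibition of 50% or more in the single-concentration screen; inactive means inhibition below 50%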;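 further: 0% = DMSO max control and 100% = H-89 dihydrochloride min control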
PTPN22 inh 2 = LYP (human) phosphatase inhibition. hit rate 0.21% among 96,000. inhibition, % at 2 µM. recombinant LYP catalytic domain, DiFMUP fluorescence. Q9Y2R2. AID 640;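 active means inhibition at 2 µM at or above a set limit, the screen mean plus 3 SD, cut at about 24% in these data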;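 further: 0% = DMSO with enzyme and 100% = enzyme fully blocked by orthovanadate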
PLK1 PBD inh = blocks phosphopeptide binding to human Plk1 polo box domain | P53350 | Plk1 PBD phosphopeptide binding, fluorescence polarization | AID 693 | inhibition, %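 (tested at about 20 µM)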 | hit rate 0.13% among 97,000; in the data active means inhibition above about 34%, passing the limit was not always enough
Redox H2O2 DR = generates H2O2 by redox cycling, flagging false Plk1 PBD hits; AID 876; redox cycling H2O2 generation, DTT, counter-screen; 120 tested, under 10 active; shares compounds with PLK1 PBD inh; EC50, µM; call rule not given here
Numbers without * were called inactive; [ ] = dose if it differs, or a comment.

How did COc1ccc(-n2c(SCC(=O)Nc3nccs3)nc3c(c2=O)SC(C)C3)cc1 (stereo not given) do in these assays?
DAT uptake mod: 1.9

What do the screens show for `CC(NC(=O)Nc1cccnc1)(C(F)(F)F)C(F)(F)F`?
HIV Rev-RRE inh: 6; DAT uptake mod: -1.1; LYP act: -2; PLK1 kinase inh: -24; PTPN22 inh 2: -1; PLK1 PBD inh: -3

What do the screens show for `CCOC(=O)N1CCN(C(=O)CN(c2ccc(OC)c(OC)c2)S(C)(=O)=O)CC1`?
HIV Rev-RRE inh: 5; DAT uptake mod: -0.17; LYP act: -7; PLK1 kinase inh: -6; PTPN22 inh 2: 4; PLK1 PBD inh: -5

How did CC1CCCC(NC2CCCCNC2=O)C1 (stereo not given) do in these assays?
HIV Rev-RRE inh: 5; DAT uptake mod: -0.02; LYP act: 3; PLK1 kinase inh: -2; PTPN22 inh 2: -4; PLK1 PBD inh: 43*; Redox H2O2 DR: >50

How did Cc1nc2cccc(C)n2c(=O)c1Cl do in these assays?
HIV Rev-RRE inh: 3; DAT uptake mod: -0.78; LYP act: 5; PLK1 kinase inh: 3; PTPN22 inh 2: -4; PLK1 PBD inh: 42*; Redox H2O2 DR: >50

Results for COc1ccccc1-n1c(SCC(=O)N2CCc3ccccc32)nc2c(c1=O)SCC2 ?
HIV Rev-RRE inh: 1; DAT uptake mod: 1.2; LYP act: 5; PLK1 kinase inh: -12; PTPN22 inh 2: -7; PLK1 PBD inh: 4

What do the screens show for `O=C(O)COc1ccc(Br)cc1/C=N/O`?
HIV Rev-RRE inh: 4; DAT uptake mod: -0.91; LYP act: 4; PLK1 kinase inh: -1; PTPN22 inh 2: -6; PLK1 PBD inh: 45*; Redox H2O2 DR: >50

How did CC(C)OCCCNC(=O)c1ccc(NC(=O)C2CCCO2)cc1 (stereo not given) do in these assays?
HIV Rev-RRE inh: 1; DAT uptake mod: -0.044; LYP act: -6; PLK1 kinase inh: -7; PTPN22 inh 2: 4; PLK1 PBD inh: 35*; Redox H2O2 DR: >50

What do the screens show for `Cc1ccc(N(CC(O)CON=C2c3ccccc3-c3ccccc32)S(C)(=O)=O)cc1` (stereo not given)?
HIV Rev-RRE inh: 15; DAT uptake mod: 0.6; LYP act: 17; PLK1 kinase inh: -10; PTPN22 inh 2: -16; PLK1 PBD inh: -3

Results for C=CCn1c2ccccc2c2nnc(SCc3ccc4nonc4c3)nc21 ?
HIV Rev-RRE inh: 10; DAT uptake mod: -0.0026; LYP act: 18; PLK1 kinase inh: -6; PTPN22 inh 2: -20; PLK1 PBD inh: 50*; Redox H2O2 DR: >50

What do the screens show for `COC(=O)Nc1ccc(=O)n(Cc2c(Cl)cccc2Cl)c1`?
HIV Rev-RRE inh: 2; DAT uptake mod: -0.48; LYP act: 2; PLK1 kinase inh: -7; PTPN22 inh 2: 1; PLK1 PBD inh: 0

What do the screens show for `NC(=O)C1(N2CCCCC2)CCN(C(=O)NC2CCCCC2)CC1`?
HIV Rev-RRE inh: 9; DAT uptake mod: 0.58; LYP act: -3; PLK1 kinase inh: -3; PTPN22 inh 2: 2; PLK1 PBD inh: 52*; Redox H2O2 DR: >50

Results for CCOC(=O)Cc1csc(NC(=O)CSc2nnc(-c3ccc(F)cc3)o2)n1 ?
HIV Rev-RRE inh: 2; DAT uptake mod: 0.012; LYP act: 0; PLK1 kinase inh: 5; PTPN22 inh 2: -1; PLK1 PBD inh: 40*; Redox H2O2 DR: >50

Results for O=C1CCN2C=Nc3cccc4ccc1c2c34 ?
HIV Rev-RRE inh: 130*[fluorescence artefact?]; DAT uptake mod: 0.41; LYP act: -2; PLK1 kinase inh: -20; PTPN22 inh 2: 1; PLK1 PBD inh: 51*; Redox H2O2 DR: >50

What do the screens show for `O=C1C(c2ccc(F)cc2)N(Cc2ccc3c(c2)OCO3)C(=O)CN1C1CCCCCC1` (stereo not given)?
HIV Rev-RRE inh: 20; DAT uptake mod: 1.2; LYP act: -4; PLK1 kinase inh: -10; PTPN22 inh 2: 4; PLK1 PBD inh: -16

What do the screens show for `CCOc1cccc2cc(-c3nnc(NCc4ccco4)s3)c(=O)oc12`?
HIV Rev-RRE inh: 27; DAT uptake mod: 0.77; LYP act: 6; PLK1 kinase inh: -3; PTPN22 inh 2: -8; PLK1 PBD inh: -7

Results for Cc1ccc(/C=C2\OC(=O)c3ccccc32)cc1 ?
HIV Rev-RRE inh: 3; DAT uptake mod: 0.64; LYP act: 3; PLK1 kinase inh: -14; PTPN22 inh 2: -1; PLK1 PBD inh: 7

What do the screens show for `Nc1cc2nsnc2cc1Br`?
HIV Rev-RRE inh: 11; DAT uptake mod: -2.1; LYP act: 1; PLK1 kinase inh: 25; PTPN22 inh 2: 2; PLK1 PBD inh: 118*; Redox H2O2 DR: 13*
